Results published in ChEMBL document CHEMBL1123488, “Agents for the treatment of brain edema. 2. [(2,3,9,9a-Tetrahydro-3-oxo-9a-substituted-1H-fluoren-7-yl)oxy]+ ++alkanoi c acids and some of their analogues” (J Med Chem, 1986).

What was measured:
[1] = species: Felis catus; test: In vitro concentration required for 50% inhibition of swelling of cat cerebrocortical slices; type: functional; settings: read-out: I50
Procedure, shortened: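 Cat cortical slices were weighed and incubated 60 min at 22 °C in 27 mM K+ medium, with HCO3- added for the last 40 min and inhibitor present throughout. Swelling = (final − initial wet weight)/initial wet weight × 100. The HCO3−-dependent increment was taken as the target. I50 is the molarity giving 50% inhibition, read from the concentration–response curve.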

[2] = % distribution in octanol versus pH7.4 buffer; type: physicochemical; settings: pH 7.4
[3] = Dissociation constant (pKa) (determined in 30% EtOH); type: physicochemical

Structure (SMILES)	IC50 ([1]; Felis catus) [nM]	Distribution [2] [%]	pKa [3]	IC50 [1] [nM]
CCCC12CCC(C(C)=O)=C1c1c(cc(OCC(=O)O)c(Cl)c1Cl)C2 (configuration not stated)	100	95	4.1	–
CCC12CCC(=O)C=C1c1c(cc(OCC(=O)OC(C)(C)C(=O)O)c(Cl)c1Cl)C2 (stereo in doubt; 16b-9)	1	95	3.8	–
C=CC12CCC(=O)C=C1c1c(cc(OCC(=O)O)c(Cl)c1Cl)C2 (configuration not stated)	> 10	70	3.5	–
CCCCC12CCC(=O)C=C1c1c(cc(OCC(=O)O)c(Cl)c1Cl)C2 (configuration not stated)	> 10	98	3.5	–
CCC12CCC(=O)C=C1c1c(cc(OCC(=O)OC(C)(C)C(=O)O)c(Cl)c1Cl)C2 (stereo in doubt; (+)-16b-9)	–	96	–	0.5
CC12CCC(=O)C=C1c1c(cc(OCC(=O)O)c(Cl)c1Cl)C2 (configuration not stated)	10	62	3.75	–
CCC12CCC(=O)C=C1c1c(cc(OCC(=O)OCCCO)c(Cl)c1Cl)C2 (configuration not stated)	0.7	99.3	–	–
CCCC12CCC(=O)C=C1c1c(cc(OCC(=O)NCCN(C)C)c(Cl)c1Cl)C2 (configuration not stated)	> 1000	99.7	7.7	–
CCCC12CCC(=O)C=C1c1c(cc(O)c(Cl)c1Cl)C2 (single isomer, unassigned; (+))	> 10000	11	6.18	–
CCC12CCC(=O)C=C1c1c(cc(OCC(=O)OCC(=O)O)c(Cl)c1Cl)C2 (stereo in doubt; 16b-8)	6	91	3.8	–
CCCC12CCC(=O)C=C1c1c(cc(OCC(=O)OC)c(Cl)c1Cl)C2 (configuration not stated)	0.002	> 99.9	–	–
CCC12CCC(=O)C=C1c1c(cc(OCc3nn[nH]n3)c(Cl)c1Cl)C2 (configuration not stated)	> 100	95	3.72	–
CCC12CCC(=O)C=C1c1c(cc(OCC(=O)O)c(Cl)c1Cl)C2 (stereo in doubt; (-)-5b)	–	81	3.6	30000
CCC12CCC(=O)C=C1c1c(cc(OCC(=O)O)c(Cl)c1Cl)C2 (single isomer, unassigned; (+))	–	–	–	10
CCC12CCC(=O)C=C1c1c(cc(OCC(=O)OCC(=O)O)c(Cl)c1Cl)C2 (stereo in doubt; (+)-16b-8)	–	83	–	3
CC(C)C12CCC(=O)C=C1c1c(cc(OCC(=O)O)c(Cl)c1Cl)C2 (configuration not stated)	> 100	89	3.83	–
CCC12CCC(=O)C=C1c1c(cc(OCC(=O)OC)c(Cl)c1Cl)C2 (configuration not stated)	20	99.5	–	–
CCCC12CCC(=O)C=C1c1c(cc(OCC(=O)O)c(Cl)c1Cl)C2 (single isomer, unassigned; (-))	–	–	–	10000
CCC12CCC(=O)C=C1c1c(cc(OCC(=O)OCC3COC(C)(C)O3)c(Cl)c1Cl)C2 (configuration not stated)	> 10	99.9	–	–
CCOC(=O)COc1cc2c(c(Cl)c1Cl)C1=CC(=O)CCC1(CC)C2 (stereo in doubt; 16b-1)	–	> 99.8	–	0.2

Structure (SMILES)	IC50 ([1]; Felis catus) [nM]	Distribution [2] [%]	pKa [3]	IC50 [1] [nM]
CCCC12CCC(=O)C(C)=C1c1c(cc(OCC(=O)O)c(Cl)c1Cl)C2 (configuration not stated)	> 100	98	3.5	–
CCCC12CCC(=O)C=C1c1c(cc(OCC(=O)NN(C)C)c(Cl)c1Cl)C2 (configuration not stated)	> 100	99.7	3.9	–
CCCC12CCC(=O)C=C1c1c(cc(OCC(=O)O)c(C)c1C)C2 (configuration not stated)	100	49	4.3	–
CCOC(=O)COc1cc2c(c(Cl)c1Cl)C1=CC(=O)CCC1(CC)C2 (single isomer, unassigned; (+))	–	> 99.9	–	0.1
CCCC12CC(=O)C=C1c1c(cc(OCC(=O)O)c(Cl)c1Cl)C2 (configuration not stated)	100	88	3.84	–
CCC12CCC(=O)C=C1c1c(cc(OCC(=O)OCc3cccnc3)c(Cl)c1Cl)C2 (configuration not stated)	0.1	> 99.9	3.32	–
CCC12CCC(=O)C=C1c1c(cc(OCC(=O)O)c(Cl)c1Cl)C2 (stereo in doubt; 5b)	–	–	–	30
CCC12CCC(=O)C=C1c1c(cc(OCC(=O)OCC(C)=O)c(Cl)c1Cl)C2 (configuration not stated)	1	> 99.9	–	–
CCCC12CCC(=O)C=C1c1c(cc(OCC(=O)OC(C)(C)C(=O)O)c(Cl)c1Cl)C2 (single isomer, unassigned; (+))	0.004	98	3.8	–
CCOC(=O)COc1cc2c(c(Cl)c1Cl)C1=CC(=O)CCC1(CC)C2 (single isomer, unassigned; (-))	–	–	–	> 10000
CCCC12CCC(=O)C=C1c1c(cc(OCC(=O)O)c(Cl)c1Cl)C2 (stereo in doubt; 5c)	–	93	3.6	0.04
CCCC12CCC(=O)C=C1c1c(cc(OCCCC(=O)O)c(Cl)c1Cl)C2 (configuration not stated)	3	99.8	3.7	–
O=C(O)COc1cc2c(c(Cl)c1Cl)C1=CC(=O)CCC1(C1CCCC1)C2 (configuration not stated)	1	97	3.83	–
CCC12CCC(=O)C=C1c1c(cc(OCCCC(=O)O)c(Cl)c1Cl)C2 (configuration not stated)	> 10000	99.2	3.7	–
CCC12CCC(=O)C=C1c1c(cc(OCC(=O)OCC3CCC(CO)O3)c(Cl)c1Cl)C2 (configuration not stated)	1000	99.7	–	–
CCC12CCC(=O)C=C1c1c(cc(OCC(=O)OCCN3CCOCC3)c(Cl)c1Cl)C2 (configuration not stated)	> 10	98.6	5.08	–
CCC12C=CC(=O)C=C1c1c(cc(OCC(=O)O)c(Cl)c1Cl)C2 (configuration not stated)	> 10	79	3.7	–
CCCC12CCC(=O)C=C1c1c(cc(OCC(=O)OC(CC)(CC)C(=O)O)c(Cl)c1Cl)C2 (single isomer, unassigned; (+))	0.04	> 99.9	3.4	–
CCCC12CCC(=O)C=C1c1ccc(OCC(=O)O)cc1C2 (configuration not stated)	50	49	4.05	–
CCCC12CCC(=O)C=C1c1c(cc(SCC(=O)O)c(Cl)c1Cl)C2 (configuration not stated)	> 1000	99	4.7	–
